According to ChEMBL document CHEMBL4477207, “Discovery of Novel 3-Quinoline Carboxamides as Potent, Selective, and Orally Bioavailable Inhibitors of Ataxia Telangiectasia Mutated (ATM) Kinase” (J Med Chem, 2016):
pIC50: −log10 of the molar value. ≈ marks a conversion by molar mass, not a printed value. Calls of active or inactive are those of the source. No cut-off for these calls is given here.

Columns and labels:
SW-620 = assay: Antitumor activity against human SW620 cells xenografted in immunocompromised athymic Swiss nude mouse assessed as tumor growth inhibition at 50 mg/kg, ip once in a week for 3 weeks regime starting day 1 post xenograft; format: functional, organism-based
in vitro [1] = settings: rat, hepatocytes
Homo sapiens [2] = species: Homo sapiens; assay: Selectivity ratio of IC50 for ATR in human HT-29 cells to IC50 for ATM in human HT-29 cells; format: cell-based
[3] = target: Phosphatidylinositol 4,5-bisphosphate 3-kinase catalytic subunit beta isoform (Homo sapiens, UniProt P42338); assay: Inhibition of human recombinant PI3Kbeta using PIP2/ATP as substrate incubated for 20 mins followed by substrate addition by Kinase Glo reagent based luminescence assay
Phosphatidylinositol 4,5-bisphosphate 3-kinase catalytic subunit beta isoform, sequence (P42338 whole entry, canonical isoform): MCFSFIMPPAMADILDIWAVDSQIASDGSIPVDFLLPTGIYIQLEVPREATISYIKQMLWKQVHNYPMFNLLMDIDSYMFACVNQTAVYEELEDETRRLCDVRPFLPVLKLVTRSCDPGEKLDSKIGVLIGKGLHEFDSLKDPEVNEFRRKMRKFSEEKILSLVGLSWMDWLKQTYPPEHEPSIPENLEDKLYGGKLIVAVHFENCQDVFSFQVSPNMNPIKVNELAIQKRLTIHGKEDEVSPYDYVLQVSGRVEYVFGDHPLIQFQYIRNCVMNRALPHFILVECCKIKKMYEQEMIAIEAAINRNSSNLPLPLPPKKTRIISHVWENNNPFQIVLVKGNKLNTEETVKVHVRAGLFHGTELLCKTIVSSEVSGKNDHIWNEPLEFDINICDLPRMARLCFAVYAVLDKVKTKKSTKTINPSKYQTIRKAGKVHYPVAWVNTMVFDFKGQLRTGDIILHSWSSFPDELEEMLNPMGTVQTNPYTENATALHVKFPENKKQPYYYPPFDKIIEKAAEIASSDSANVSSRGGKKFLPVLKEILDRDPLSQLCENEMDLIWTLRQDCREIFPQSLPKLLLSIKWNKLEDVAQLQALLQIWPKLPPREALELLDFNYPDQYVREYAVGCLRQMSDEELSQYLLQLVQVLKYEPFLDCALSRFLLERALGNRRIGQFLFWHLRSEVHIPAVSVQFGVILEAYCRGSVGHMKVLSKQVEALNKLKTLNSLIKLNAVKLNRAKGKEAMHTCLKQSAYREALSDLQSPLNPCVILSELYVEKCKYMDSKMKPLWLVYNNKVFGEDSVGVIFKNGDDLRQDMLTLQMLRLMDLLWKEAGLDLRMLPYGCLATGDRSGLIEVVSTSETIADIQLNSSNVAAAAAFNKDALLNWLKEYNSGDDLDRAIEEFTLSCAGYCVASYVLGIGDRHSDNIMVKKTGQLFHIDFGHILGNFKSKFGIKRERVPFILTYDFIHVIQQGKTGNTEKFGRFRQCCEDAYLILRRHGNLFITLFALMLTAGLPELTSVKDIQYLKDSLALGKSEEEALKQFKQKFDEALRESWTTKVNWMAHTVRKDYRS

[4] = target: DNA-dependent protein kinase catalytic subunit (Homo sapiens, UniProt P78527); assay: Inhibition of DNAPK (unknown origin) using p53-based peptide substrate preincubated for 5 min prior to ATP addition
[5] = target: T1, Serine-protein kinase ATM (Homo sapiens, UniProt Q13315); assay: Inhibition of ATM (unknown origin) using p53 as substrate incubated for 30 mins followed by substrate addition measured after 2 hrs in presence of ATP by HTRF method
[6] = target: Phosphatidylinositol 4,5-bisphosphate 3-kinase catalytic subunit gamma isoform (Homo sapiens, UniProt P48736); assay: Inhibition of human recombinant PI3Kgamma using PIP2/ATP as substrate incubated for 20 mins followed by substrate addition by Kinase Glo reagent based luminescence assay
physchem = settings: octanol/buffer, pH 7.4
[7] = target: Serine/threonine-protein kinase ATR (Homo sapiens, UniProt Q13535); assay: Inhibition of ATR in human HT-29 cells assessed as reduction in Chk1 phosphorylation at Ser-345 residue after 60 mins in presence of 4-nitroquinoline-1-oxide by Hoechst 33258 staining based plate reader analysis; format: cell-based
Serine/threonine-protein kinase ATR, sequence (Q13535 whole entry): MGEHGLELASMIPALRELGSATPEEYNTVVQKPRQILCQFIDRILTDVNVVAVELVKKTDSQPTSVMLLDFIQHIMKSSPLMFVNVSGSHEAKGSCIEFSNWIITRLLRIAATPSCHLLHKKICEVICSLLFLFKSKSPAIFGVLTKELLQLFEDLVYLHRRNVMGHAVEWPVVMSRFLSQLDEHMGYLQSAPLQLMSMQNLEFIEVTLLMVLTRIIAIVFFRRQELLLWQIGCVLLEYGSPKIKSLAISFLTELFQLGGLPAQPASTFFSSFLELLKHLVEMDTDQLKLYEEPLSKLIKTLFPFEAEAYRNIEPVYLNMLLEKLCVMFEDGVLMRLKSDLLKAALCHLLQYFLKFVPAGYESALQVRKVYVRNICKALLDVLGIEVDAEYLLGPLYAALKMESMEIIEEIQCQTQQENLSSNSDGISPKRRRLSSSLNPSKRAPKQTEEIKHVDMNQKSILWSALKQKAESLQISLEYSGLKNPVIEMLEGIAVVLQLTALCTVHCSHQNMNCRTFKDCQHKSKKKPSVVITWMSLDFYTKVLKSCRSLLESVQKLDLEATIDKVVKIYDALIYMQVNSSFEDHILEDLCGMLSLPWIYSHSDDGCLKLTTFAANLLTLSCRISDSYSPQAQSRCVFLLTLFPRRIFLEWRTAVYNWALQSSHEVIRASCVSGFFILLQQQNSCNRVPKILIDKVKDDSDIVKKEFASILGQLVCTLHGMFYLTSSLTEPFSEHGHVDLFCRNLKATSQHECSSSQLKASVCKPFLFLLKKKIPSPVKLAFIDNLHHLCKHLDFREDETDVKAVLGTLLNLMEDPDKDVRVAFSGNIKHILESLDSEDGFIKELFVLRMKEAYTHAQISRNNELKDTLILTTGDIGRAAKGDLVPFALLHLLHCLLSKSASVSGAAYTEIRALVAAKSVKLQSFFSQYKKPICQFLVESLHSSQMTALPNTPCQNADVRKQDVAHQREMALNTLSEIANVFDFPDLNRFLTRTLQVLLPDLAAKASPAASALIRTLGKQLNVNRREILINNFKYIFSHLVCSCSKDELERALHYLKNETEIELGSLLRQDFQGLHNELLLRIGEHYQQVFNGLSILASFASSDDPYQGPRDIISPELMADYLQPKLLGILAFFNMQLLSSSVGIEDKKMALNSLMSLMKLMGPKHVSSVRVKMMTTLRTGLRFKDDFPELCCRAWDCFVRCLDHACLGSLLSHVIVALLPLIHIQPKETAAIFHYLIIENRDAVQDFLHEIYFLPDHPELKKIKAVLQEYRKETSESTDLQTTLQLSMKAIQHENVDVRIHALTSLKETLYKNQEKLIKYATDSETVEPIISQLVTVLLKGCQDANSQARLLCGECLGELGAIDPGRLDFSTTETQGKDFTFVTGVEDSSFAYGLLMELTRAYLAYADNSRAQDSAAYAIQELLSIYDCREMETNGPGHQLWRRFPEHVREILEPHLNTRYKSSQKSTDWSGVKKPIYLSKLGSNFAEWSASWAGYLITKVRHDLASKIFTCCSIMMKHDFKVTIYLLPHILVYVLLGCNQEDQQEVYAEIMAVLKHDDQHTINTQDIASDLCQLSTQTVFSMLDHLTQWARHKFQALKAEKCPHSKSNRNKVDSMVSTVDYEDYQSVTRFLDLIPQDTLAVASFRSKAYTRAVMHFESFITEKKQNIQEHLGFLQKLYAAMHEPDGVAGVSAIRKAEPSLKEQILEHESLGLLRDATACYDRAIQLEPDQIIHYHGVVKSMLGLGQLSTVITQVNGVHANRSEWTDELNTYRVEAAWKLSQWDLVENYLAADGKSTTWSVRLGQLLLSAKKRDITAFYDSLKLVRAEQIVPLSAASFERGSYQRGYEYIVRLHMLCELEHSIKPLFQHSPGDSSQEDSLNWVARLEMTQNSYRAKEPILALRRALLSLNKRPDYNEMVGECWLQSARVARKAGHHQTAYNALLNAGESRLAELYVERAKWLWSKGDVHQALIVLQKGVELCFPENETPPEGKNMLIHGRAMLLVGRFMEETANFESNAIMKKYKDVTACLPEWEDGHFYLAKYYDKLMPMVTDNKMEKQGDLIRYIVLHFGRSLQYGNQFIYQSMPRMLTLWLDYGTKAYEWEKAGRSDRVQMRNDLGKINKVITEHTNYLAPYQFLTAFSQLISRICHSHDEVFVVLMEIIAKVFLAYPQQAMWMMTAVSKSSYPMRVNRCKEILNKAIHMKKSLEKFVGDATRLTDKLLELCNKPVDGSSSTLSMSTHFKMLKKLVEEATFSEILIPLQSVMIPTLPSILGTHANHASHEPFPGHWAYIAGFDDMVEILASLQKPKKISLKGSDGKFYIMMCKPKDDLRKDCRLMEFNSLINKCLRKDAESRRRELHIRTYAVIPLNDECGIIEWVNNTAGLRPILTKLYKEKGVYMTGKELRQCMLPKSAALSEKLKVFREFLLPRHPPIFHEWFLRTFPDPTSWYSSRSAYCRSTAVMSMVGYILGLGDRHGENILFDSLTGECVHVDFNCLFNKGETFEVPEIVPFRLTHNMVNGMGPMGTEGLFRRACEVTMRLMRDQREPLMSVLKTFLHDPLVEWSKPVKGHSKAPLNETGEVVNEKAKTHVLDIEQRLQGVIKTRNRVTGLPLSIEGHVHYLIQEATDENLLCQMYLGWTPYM

in vitro [8] = settings: human, hepatocytes
[9] = target: T1, Serine-protein kinase ATM; assay: Inhibition of ATM phosphorylation at Ser-1981 residue in human HT-29 cells incubated for 1 hr followed by X-ray irradiation by Hoechst staining based fluorescence plate reader analysis; format: cell-based
[10] = target: Phosphatidylinositol 4,5-bisphosphate 3-kinase catalytic subunit alpha isoform (Homo sapiens, UniProt P42336); assay: Inhibition of human recombinant PI3Kalpha using PIP2/ATP as substrate incubated for 20 mins followed by substrate addition by Kinase Glo reagent based luminescence assay
[11] = target: Serine/threonine-protein kinase mTOR (Homo sapiens, UniProt P42345); assay: Inhibition of C-terminal FLAG-tagged recombinant mTOR (1362 to 2549 residues) (unknown origin) using Biotin-Ahx-Lys-Lys-Ala-Asn-Gln-Val-Phe-Leu-Gly-Phe-Thr-Tyr-Val-Ala-Pro-Ser-Val-Leu-Glu-Ser-Val-Lys-Glu-NH2 as substrate after 90 mins by AlphaScreen assay
[12] = Volume of distribution at steady state in dog at 1.7 mg/kg, iv or 4.2 mg/kg, po; format: ADME, organism-based, Canis lupus familiaris; settings: in vivo, read-out: Vdss
[13] = Thermodynamic solubility of the compound in 0.1M aqueous phosphate buffer at pH 7.4 after 24 hrs by LC-UV analysis; format: physicochemical; settings: read-out: Therm_solubility
Summary of the method: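 Solid samples equilibrated in 0.1 M aqueous phosphate buffer, pH 7.4, for 24 h at 25 °C.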

[14] = AUC (0 to 24 hrs) in nude mouse at 50 mg/kg, po; format: ADME, organism-based; parameters: dose 50 mg/kg, time < 24 hr, route oral; settings: in vivo
Summary of the method: (§1)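 Nude mice, single oral dose of 50 mg/kg. Vehicle was either a propylene glycol aqueous solution or 10% DMSO:90% captisol solution.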

[15] = Clearance in dog at 1.7 mg/kg, iv or 4.2 mg/kg, po; format: ADME, organism-based, Canis lupus familiaris; settings: in vivo
[16] = Intrinsic clearance in rat hepatocytes assessed per million cells; format: ADME, cell-based, Hepatocyte; settings: read-out: CLH
Summary of the method: (§2)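 Intrinsic clearance measured in hepatocytes of each species, reported as µL/min/10⁶ cells.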

[17] = Oral bioavailability in Han Wistar rat at 5 mg/kg; format: ADME, organism-based; settings: in vivo
[18] = Volume of distribution at steady state in Han Wistar rat at 2 mg/kg, iv or 5 mg/kg, po; format: ADME, organism-based; settings: in vivo, read-out: Vdss
[19] = Clearance in Han Wistar rat at 2 mg/kg, iv or 5 mg/kg, po; format: ADME, organism-based; settings: in vivo
[20] = Intrinsic clearance in mouse hepatocytes assessed per million cells; format: ADME, cell-based, Hepatocyte; settings: read-out: CLH; summary of the method: as §2
Mus musculus = assay: Time duration during which free plasma concentration stays above in-vitro ATM IC50 level in nude mouse at 50 mg/kg, po; format: ADME, organism-based; settings: in vivo; summary of the method: as §1
[21] = Intrinsic clearance in dog hepatocytes assessed per million cells; format: ADME, cell-based, Canis lupus familiaris, Hepatocyte; settings: read-out: CLH; summary of the method: as §2
[22] = Oral bioavailability in dog at 4.2 mg/kg; format: ADME, organism-based, Canis lupus familiaris; settings: in vivo
[23] = Cmax in nude mouse at 50 mg/kg, po; format: ADME, organism-based; parameters: dose 50 mg/kg, route oral; settings: in vivo; summary of the method: as §1
[24] = Intrinsic clearance in human hepatocytes assessed per million cells; format: ADME, cell-based, Hepatocyte; settings: read-out: CLH; summary of the method: as §2
[25] = target: Voltage-gated inwardly rectifying potassium channel KCNH2 (Homo sapiens, UniProt Q12809)
Voltage-gated inwardly rectifying potassium channel KCNH2, sequence (Q12809 whole entry): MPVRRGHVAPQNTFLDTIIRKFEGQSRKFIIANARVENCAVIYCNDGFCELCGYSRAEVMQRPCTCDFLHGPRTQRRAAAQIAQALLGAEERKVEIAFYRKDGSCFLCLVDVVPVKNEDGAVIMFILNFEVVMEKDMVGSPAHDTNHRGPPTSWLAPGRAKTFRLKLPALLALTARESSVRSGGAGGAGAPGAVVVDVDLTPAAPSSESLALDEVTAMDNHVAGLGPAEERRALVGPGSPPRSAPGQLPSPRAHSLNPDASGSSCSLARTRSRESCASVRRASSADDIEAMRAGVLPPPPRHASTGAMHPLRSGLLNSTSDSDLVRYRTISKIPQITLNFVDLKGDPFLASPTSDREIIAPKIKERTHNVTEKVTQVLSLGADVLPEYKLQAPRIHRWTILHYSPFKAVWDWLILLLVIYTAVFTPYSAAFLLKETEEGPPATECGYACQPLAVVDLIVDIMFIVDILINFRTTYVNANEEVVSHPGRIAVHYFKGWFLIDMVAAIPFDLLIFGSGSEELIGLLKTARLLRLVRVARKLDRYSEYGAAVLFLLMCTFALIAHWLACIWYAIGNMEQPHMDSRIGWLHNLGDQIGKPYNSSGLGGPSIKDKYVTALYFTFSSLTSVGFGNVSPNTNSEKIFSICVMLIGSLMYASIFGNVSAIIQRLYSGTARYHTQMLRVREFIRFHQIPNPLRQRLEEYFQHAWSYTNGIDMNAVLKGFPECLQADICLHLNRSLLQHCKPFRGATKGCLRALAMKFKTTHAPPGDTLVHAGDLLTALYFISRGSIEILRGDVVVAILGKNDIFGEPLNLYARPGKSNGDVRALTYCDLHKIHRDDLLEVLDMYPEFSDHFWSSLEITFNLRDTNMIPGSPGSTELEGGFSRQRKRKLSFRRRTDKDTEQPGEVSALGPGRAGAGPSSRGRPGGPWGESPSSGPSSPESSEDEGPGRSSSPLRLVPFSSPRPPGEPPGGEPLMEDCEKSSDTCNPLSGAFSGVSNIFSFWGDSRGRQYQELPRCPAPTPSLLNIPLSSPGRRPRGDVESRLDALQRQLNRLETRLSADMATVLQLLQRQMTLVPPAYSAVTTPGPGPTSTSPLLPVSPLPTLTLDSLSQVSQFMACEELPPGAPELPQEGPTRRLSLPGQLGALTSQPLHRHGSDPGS

[26] = target: T1, Serine-protein kinase ATM; assay: Inhibition of ATM in human HT-29 cells assessed as reduction in ATM phosphorylation at Ser-1981 residue up to 30 uM incubated for 1 hr followed by X-ray irradiation by Hoeschst staining based plate reader analysis; format: cell-based
[27] = target: Glycogen synthase kinase-3 beta (Homo sapiens, UniProt P49841); assay: Inhibition of GSK3beta (unknown origin)
Homo sapiens [28] = species: Homo sapiens; assay: Selectivity ratio of IC50 for C-terminal FLAG-tagged recombinant mTOR (1362 to 2549 residues) (unknown origin) to IC50 for ATM (unknown origin)
Summary of the method: (§3)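 Enzymatic selectivity calculated as the off-target enzyme IC50 over the ATM enzyme IC50. IC50s in µM, taken as means of at least 3 (ATM) or 2 (other enzymes) independent measurements.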

Homo sapiens [29] = species: Homo sapiens; assay: Selectivity ratio of IC50 for DNAPK (unknown origin) to IC50 for ATM (unknown origin); summary of the method: as §3
Homo sapiens [30] = species: Homo sapiens; assay: Selectivity ratio of IC50 for human recombinant PI3Kbeta to IC50 for ATM (unknown origin); summary of the method: as §3
Homo sapiens [31] = species: Homo sapiens; assay: Selectivity ratio of IC50 for human recombinant PI3Kalpha to IC50 for ATM (unknown origin); summary of the method: as §3
[32] = target: Vascular endothelial growth factor receptor 2 (Homo sapiens, UniProt P35968); assay: Inhibition of KDR (unknown origin)
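Throughout, for logD: determined by the shake flask method.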

Compound | hepatocyte CLint at 1.5 h (in vitro [1]) [µL/min/1e6 cells] | pIC50 [3] | pIC50 [4] | pIC50 [5] | pIC50 [6] | logD (physchem) | pIC50 [7] | hepatocyte CLint at 1.5 h (in vitro [8]) [µL/min/1e6 cells] | pIC50 [9] | pIC50 [10] | pIC50 [11] | solubility thermodynamic at 24 h [13] [µM] | inhibition [26] | Ratio IC50 (Homo sapiens [2]) | pIC50 [25] | other results
CCc1c2c(nc3ccc(OC(=O)N4CCC(N5CCCCC5)CC4)cc13)-c1cc3c(c(=O)n1C2)COC(=O)[C@]3(O)CC | – | – | – | – | – | – | – | – | – | – | – | – | – | – | – | TGI (SW-620): Active
CCC(CC)CNc1c(C(N)=O)cnc2ccc(C#N)cc12 | 74 | 5.24 | 7.01 | 8.10 | < 6.00 | – | 5.36 | 12 | 6.09 | 6.61 | 5.46 | 19 (≈ 5.63 µg/mL) | – | < 10 | 5.64 | pIC50 [27]: 6.26; Ratio IC50 (Homo sapiens [28]): > 400; Ratio IC50 (Homo sapiens [29]): > 10; Ratio IC50 (Homo sapiens [30]): > 400; Ratio IC50 (Homo sapiens [31]): > 10; pIC50 [32]: 5.09
Cc1ccc([C@@H](C)Nc2c(C(N)=O)cnc3ccc(C#N)cc23)cc1 | – | – | – | – | – | – | – | – | – | – | – | – | inactive | – | – | –

More lines, main results first:

hepatocyte CLint at 1.5 h (in vitro [1]) [µL/min/1e6 cells] | pIC50 [3] | pIC50 [4] | pIC50 [5] | pIC50 [6] | logD (physchem) | pIC50 [7] | hepatocyte CLint at 1.5 h (in vitro [8]) [µL/min/1e6 cells] | pIC50 [9] | pIC50 [10] | pIC50 [11] | solubility thermodynamic at 24 h [13] [µM] | inhibition [26] | Compound | Ratio IC50 (Homo sapiens [2]) | pIC50 [25] | other results
70 | 7.68 | 8.30 | 8.70 | 7.35 | > 4.3 | 5.72 | 11 | 6.96 | 8.10 | 6.74 | – | – | C[C@@H](Nc1c(C(N)=O)cnc2ccc(-c3cccnc3)cc12)c1ccc(Cl)cc1 | > 10 | – | –
< 5.3 | – | – | – | – | 2.5 | – | < 2.6 | – | – | – | 590 (≈ 248 µg/mL) | – | COCc1ccc(-c2ccc3ncc(C(N)=O)c(N[C@@H](C)C4CCOCC4)c3c2)cn1 | – | – | Vd [12]: 2.6 L/kg; AUC(0-t) at 24 h [14]: 40 µM·h; clearance [15]: 50 mL/min/kg; hepatocyte CLint [16]: < 5.3 µL/min/1e6 cells; bioavailability [17]: 46%; Vd [18]: 1.1 L/kg; clearance [19]: 18 mL/min/kg; hepatocyte CLint [20]: 18 µL/min/1e6 cells; Time (Mus musculus): 10 h; hepatocyte CLint [21]: 11 µL/min/1e6 cells; bioavailability [22]: 31%; Cmax [23]: 6 µM; hepatocyte CLint [24]: < 2.6 µL/min/1e6 cells
260 | – | – | – | – | > 4.3 | < 4.52 | 42 | < 4.52 | – | – | – | inactive | CCC(CC)COc1c(C(N)=O)cnc2ccc(-c3cccnc3)cc12 | – | 5.68 | –
